Laboratory results reported in ChEMBL document CHEMBL2150855, “Tocotrienamines and tocopheramines: reactions with radicals and metal ions” (Bioorg Med Chem, 2011).
Calls of active or inactive are those of the source. The calls are words filed in the database; no cut-off is given here.

What was measured:
Assay type in all cases: functional
[1] = Antioxidant activity assessed as reduction in copper-mediated ascorbic acid oxidation preincubated for 10 mins measured for every 2 mins upto 2 hrs by UV spectrophotometry
Outline: (§1)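 Test compound suspension combined with Chelex-treated water containing 2 µM Cu+. Plate pre-incubated 10 min at 37 °C, then ascorbate added (from a 2 mM stock, pH 7) to a starting 200 µM. A265 read every 2 min for 2 h at 37 °C to obtain the initial depletion rate. Ethanol vehicle served as baseline and DTPA as chelator control. Triplicate.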

[2] = Antioxidant activity assessed as ferric ion reducing power by FRAP method
Outline: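 FRAP assay adapted for lipophilic antioxidants: Fe3+–TPTZ complex reduction in 300 mM acetate buffer, pH 3.6, at a 1:500 molar ratio of test compound to ferric ions. Data are mean ± SD of three series run in triplicate, with Student–Newman–Keuls post-hoc ANOVA (p<0.05).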

[3] = tested on: Radical scavenging activity; experiment: Antioxidant activity assessed as DPPH free radical scavenging activity
[4] = Antioxidant activity assessed as reduction in copper-mediated ascorbic acid oxidation at 100 uM preincubated for 10 mins measured for every 2 mins upto 2 hrs by UV spectrophotometrya; design: scale not given: the % may be the effect or the level left; outline: as §1
[5] = Antioxidant activity assessed as ABTS+ free radical scavenging activity by TEAC assay
Outline: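 TEAC assay measures reduction of the ABTS radical cation, with results expressed as Trolox equivalents. Data are mean ± SD of three series run in triplicate, with Student–Newman–Keuls post-hoc ANOVA (p<0.05).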

[6] = Antioxidant activity assessed as nitration product at 1:1 compound to phenol concentration
Outline: (§2)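 FeCl3 used as oxidant at 10:1 and 100:1 molar ratios to test compound, with phenolic substrate at 1:1 to compound (FeCl3/compound/phenolic 10:1:1 or 100:1:1), in 50:50 v/v H2O/EtOH. Percent conversion to nitration product determined. Means of triplicate experiments.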

[7] = Antioxidant activity assessed as nitration product using MeOC6H3(Me)2-(2,6) as substrate at FeCl3 to compound to phenol concentration 10:1:1; outline: as §2
[8] = Antioxidant activity assessed as nitration product using HOC6H3(Me)2-(2,6) as substrate at FeCl3 to compound to phenol concentration 10:1:1; outline: as §2
[9] = Antioxidant activity assessed as nitration product using PhOMe as substrate at FeCl3 to compound to phenol concentration 100:1:1; outline: as §2
[10] = Antioxidant activity assessed as nitration product using HOC6H3(t-Bu)2-(2,6) as substrate at FeCl3 to compound to phenol concentration 100:1:1; outline: as §2
[11] = Antioxidant activity assessed as formation of DPPH breakdown product at 0.5 mM incubated for 20 mins by HPLC
Outline: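 Aerobic DPPH (0.5 mM) mixed with test compound (0.5 mM) and incubated 20 min at room temperature. Reaction products analysed by HPLC, taking the peak area of the product eluting at 4 min. Mean ± SD of five experiments.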

[12] = Antioxidant activity assessed as nitration product using HOC6H3(Me)2-(2,6) as substrate at FeCl3 to compound to phenol concentration 100:1:1; outline: as §2
[13] = Antioxidant activity assessed as nitration product at 1:1 compound to salicylic acid concentration; outline: as §2
[14] = tested on: Radical scavenging activity; experiment: Antioxidant activity assessed as rate constant for DPPH free radical scavenging activity by stopped flow spectroscopy
Outline: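 Stopped-flow rapid mixing with diode-array photometer detection. Antioxidant stocks (ca. 2 mM) and DPPH (200 µM) prepared in ethanol; DPPH (200 µM) in acetonitrile also used. Starting antioxidant concentration after mixing is half the stock. Second-order rate constant derived from the kinetics.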

[15] = Antioxidant activity assessed as nitration product using HOC6H3(t-Bu)2-(2,6) as substrate at FeCl3 to compound to phenol concentration 10:1:1; outline: as §2
[16] = Antioxidant activity assessed as nitration product using PhOH as substrate at FeCl3 to compound to phenol concentration 100:1:1; outline: as §2
[17] = Antioxidant activity assessed as nitration product using PhOH as substrate at FeCl3 to compound to phenol concentration 10:1:1; outline: as §2
[18] = Antioxidant activity assessed as nitration product using PhOMe as substrate at FeCl3 to compound to phenol concentration 10:1:1; outline: as §2
[19] = Antioxidant activity assessed as nitration product using MeOC6H3(Me)2-(2,6) as substrate at FeCl3 to compound to phenol concentration 100:1:1; outline: as §2

Compound | Activity [2] | Activity [3] | Activity [5] | other results
Cc1c(N)cc2c(c1C)O[C@](C)(CCC[C@H](C)CCC[C@H](C)CCCC(C)C)CC2 | Active | Active | Active | Activity [1]: Dose-dependent effect; Activity [4]: 35%
Cc1c(O)cc2c(c1C)OC(C)(CCC(=O)O)CC2 (racemic) | Active | Active | Active | –
CC(C)=CCC/C(C)=C/CC/C(C)=C/CC[C@]1(C)CCc2cc(O)cc(C)c2O1 | Active | Active | Active | –
Cc1c(O)cc2c(c1C)OC(C)(C)CC2 | – | – | – | Activity [6]: 3%
CC(C)=CCC/C(C)=C/CC/C(C)=C/CC[C@]1(C)CCc2cc(N)cc(C)c2O1 | Active | Active | Active | –
CC(C)=CCC/C(C)=C/CC/C(C)=C/CC[C@]1(C)CCc2c(C)c(N)c(C)c(C)c2O1 | Active | Active | Active | –
Cc1c(C)c2c(c(C)c1N)CC[C@@](C)(CCC[C@H](C)CCC[C@H](C)CCCC(C)C)O2 | Active | Active | Active | Activity [7]: 0%; Activity [1]: Dose-dependent effect; Activity [8]: 4%; Activity [9]: 2%; Activity [10]: 0.4%; Activity [11]: Active; Activity [12]: 9%; Activity [13]: 8%; Activity [14]: 4290 L/mol/s; Activity [15]: 0.2%; Activity [16]: 26%; Activity [17]: 12%; Activity [4]: 19.5%; Activity [18]: 0%; Activity [19]: inactive
Cc1c(C)c2c(c(C)c1O)CC[C@@](C)(CCCC(C)CCCC(C)CCCC(C)C(=O)O)O2 (mixture of isomers) | Active | Active | Active | –
Cc1cc(O)cc2c1OC(C)(CCC(=O)O)CC2 (racemic) | Active | Active | Active | –
Cc1c(C)c2c(c(C)c1O)CCC(C)(CCC(=O)O)O2 (racemic) | Active | Active | Active | –
Cc1c(O)cc2c(c1C)O[C@](C)(CCC[C@H](C)CCC[C@H](C)CCCC(C)C)CC2 | Active | Active | Active | Activity [6]: 13%
Cc1c(C)c2c(c(C)c1O)CC[C@@](C)(CCC[C@H](C)CCC[C@H](C)CCCC(C)C)O2 | Active | Active | Active | Activity [11]: inactive; Activity [14]: 280 L/mol/s
CC(C)=CCC/C(C)=C/CC/C(C)=C/CC[C@]1(C)CCc2cc(O)c(C)c(C)c2O1 | Active | Active | Active | –
CC(C)=CCC/C(C)=C/CC/C(C)=C/CC[C@]1(C)CCc2c(C)c(O)c(C)c(C)c2O1 | Active | Active | Active | –
CC(C)=CCC/C(C)=C/CC/C(C)=C/CC[C@]1(C)CCc2cc(N)c(C)c(C)c2O1 | Active | Active | Active | –
Cc1cc(N)cc2c1O[C@](C)(CCC[C@H](C)CCC[C@H](C)CCCC(C)C)CC2 | Active | Active | Active | Activity [1]: Dose-dependent effect; Activity [4]: 44.7%
Cc1cc(O)cc2c1O[C@](C)(CCC[C@H](C)CCC[C@H](C)CCCC(C)C)CC2 | Active | Active | Active | –
